Assay [1] is described as follows: Inhibition of Candida albicans 205 FKS1 T1933C mutant. In short, it runs like this:
(§1)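 1,3-β-d-glucan synthase complexes were isolated from each strain and titrated against echinocandin to generate inhibition curves. IC50 was taken from the inhibition kinetics and given as the arithmetic mean of three repetitions.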

The nature of assay [2]: Inhibition of Candida glabrata ATCC 90030 wild type FKS. On the set-up: species or system Nakaseomyces glabratus. An outline of the steps:
as §1

The subject of assay [3] is Nakaseomyces glabratus. Description: Antifungal activity against Candida glabrata clinical isolate assessed as percent isolates by broth dilution assay. A general note: Dilution methods test growth across graded concentrations, often in twofold steps.
The nature of assay [4]: Inhibition of Candida tropicalis CT-C1 FKS1 T227C mutant. In short, it runs like this:
as §1

In assay [5] the test system is Candida tropicalis. Description: Antifungal activity against Candida tropicalis CT-C1 harboring FKS1 T227C mutant gene. Format: functional. In short, it runs like this: (§2)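 Whole-cell MIC testing of clinical isolates alongside reference strains. Each MIC is the geometric mean of three repetitions.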
The test system of assay [6] is Nakaseomyces glabratus. Description: Antifungal activity against Candida glabrata clinical isolate by broth dilution assay. Format: functional. In short, it runs like this: (§3)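 MIC by broth dilution. The reported value is the geometric mean of three repetitions. Clinical isolates were tested alongside reference strains C. glabrata ATCC 90030, C. tropicalis ATCC 750, C. albicans ATCC 90028, 205 and 177.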

Assay [7] concerns Candida tropicalis. Description: Antifungal activity against Candida tropicalis clinical isolate assessed as percent isolates by broth dilution assay.
The subject of assay [8] is Candida albicans. Description: Antifungal activity against Candida albicans 177 harboring FKS1 T1922C mutant gene. The class given is functional. In short, it runs like this: as §2
Assay [9] concerns Candida tropicalis. Description: Antifungal activity against Candida tropicalis clinical isolate by broth dilution assay. The class given is functional. An outline of the steps:
as §3

Assay [10] deals with Candida tropicalis. Description: Antifungal activity against wild type Candida tropicalis ATCC 750. The class given is functional. In short, it runs like this:
as §2

Assay [11] is described as follows: Inhibition of Candida tropicalis ATCC 750 wild type FKS. An outline of the steps: as §1
The test system of assay [12] is Candida albicans. Description: Antifungal activity against wild type Candida albicans ATCC 90028. The class given is functional. An outline of the steps:
as §2

The test system of assay [13] is Nakaseomyces glabratus. Description: Antifungal activity against Candida glabrata CG-C2 harboring FKS1 T1885C mutant gene. The class given is functional. An outline of the steps:
as §2

Assay [14] has as its system Nakaseomyces glabratus. Description: Antifungal activity against Candida glabrata CG-C3 harboring FKS2 T1987C mutant gene. Format: functional. An outline of the steps: as §2
Assay [15] can be described thus: Inhibition of Candida albicans 177 FKS1 T1922C mutant. In short, it runs like this: as §1
Assay [16] can be described thus: Inhibition of Candida glabrata CG-C3 FKS2 T1987C mutant. Also noted: species or system Nakaseomyces glabratus. An outline of the steps: as §1
A short description of assay [17]: Inhibition of Candida glabrata CG-C2 FKS1 T1885C mutant. On the set-up: species or system Nakaseomyces glabratus. In short, it runs like this: as §1
Assay [18] is described as follows: Inhibition of Candida albicans ATCC 90028 wild type FKS. An outline of the steps:
as §1

Assay [19] has as its system Candida albicans. Description: Antifungal activity against Candida albicans 205 harboring FKS1 T1933C mutant gene. Format: functional. An outline of the steps: as §2
Assay [20] concerns Nakaseomyces glabratus. Description: Antifungal activity against wild type Candida glabrata ATCC 90030. The class given is functional. In short, it runs like this:
as §3

Assay [21] is described as follows: Inhibition of Candida glabrata CG-C3 FKS.
Assay [22] in a line: Inhibition of Candida glabrata CG-C2 FKS.
The nature of assay [23]: Inhibition of Candida tropicalis CT-C1 FKS.

≈ marks a conversion by molar mass, not a printed value. Numbered stars: 1 amine (or outer) side, 2 acyl side, 3 side chain; on linkers, the order of the positions; unused ones are H or OH. Bridge positions count the residues as written; N and C are the ends. Square brackets hold non-standard residues; d marks the D form. Peptide text beside a SMILES is read from it. * marks the point of attachment. hTyr(3S-OH,4S-OH,3'-OSO3H) = N[C@H](C(=O)O)[C@H](O)[C@@H](O)c1ccc(O)c(OS(=O)(=O)O)c1; pTerphenylCO(4''-OnC5H11) = CCCCCOc1ccc(-c2ccc(-c3ccc(C(=O)*)cc3)cc2)cc1; Orn(4R-OH,5R-OH) = O=C([C@H](C[C@@H](O)[C@@H](O)N[*:3])N[*:1])[*:2]; hTyr(3S-OH,4S-OH) = N[C@H](C(=O)O)[C@H](O)[C@@H](O)c1ccc(O)cc1; Pro(3S-OH,4S-Me) = C[C@H]1CN[C@H](C(=O)O)[C@H]1O; X1 = CCCCCOc1ccc(-c2cc(-c3ccc(C(=O)*)cc3)no2)cc1; Gln(3R-OH) = NC(=O)C[C@@H](O)[C@H](N)C(=O)O; Hyp = O=C(O)[C@@H]1C[C@@H](O)CN1 Some results are limits rather than exact numbers.

Take `CC[C@H](C)C[C@H](C)CCCCCCCCC(=O)N[C@H]1C[C@@H](O)[C@@H](NCCN)NC(=O)[C@@H]2[C@@H](O)CCN2C(=O)[C@H]([C@H](O)CCN)NC(=O)[C@H]([C@H](O)[C@@H](O)c2ccc(O)cc2)NC(=O)[C@@H]2C[C@@H](O)CN2C(=O)[C@H]([C@@H](C)O)NC1=O` [CASPOFUNGIN]: the IC50 (usually the point on the concentration scale where inhibition reaches its midpoint) in assay [1] came out at 0.2454 µg/mL (≈ 0.224 µM); in assay [2], 0.00192 µg/mL (≈ 0.00176 µM); in assay [4] it was 0.06128 µg/mL (≈ 0.056 µM); in [11], 0.00233 µg/mL (≈ 0.00213 µM); in assay [15] it was 1.091 µg/mL (≈ 0.998 µM); in [16], 16.882 µg/mL (≈ 15.4 µM). In addition, the IC50 amounted to 12.778 µg/mL (≈ 11.7 µM) in assay [17] and 0.0005 µg/mL (≈ 0.000457 µM) in assay [18]. Moreover, the results for the Activity with Nakaseomyces glabratus [3] and in the assay with Candida tropicalis [7] were 2.2% and 5.8%, respectively. In addition, the MIC (in general, the least concentration at which growth counts as inhibited) in the assay with Candida tropicalis [5] was 4 µg/mL (≈ 3.66 µM); in the assay with Nakaseomyces glabratus [6] it was at least 2 µg/mL; against Candida albicans [8], 4 µg/mL (≈ 3.66 µM); with Candida tropicalis [9] it was at least 2 µg/mL; with Candida tropicalis [10] it was 0.25 µg/mL (≈ 0.229 µM); against Candida albicans [12], 0.12 µg/mL (≈ 0.11 µM). The MIC in the assay with Nakaseomyces glabratus [13] was 8 µg/mL (≈ 7.32 µM); in the assay on Nakaseomyces glabratus [14], over 16 µg/mL; against Candida albicans [19] it was 8 µg/mL (≈ 7.32 µM); in the assay with Nakaseomyces glabratus [20], 0.03 µg/mL (≈ 0.0274 µM).
Take `CCCCCOc1ccc(-c2ccc(-c3ccc(C(=O)N[C@H]4C[C@@H](O)[C@@H](O)NC(=O)[C@@H]5[C@@H](O)[C@@H](C)CN5C(=O)[C@H]([C@@H](C)O)NC(=O)[C@H]([C@H](O)[C@@H](O)c5ccc(O)cc5)NC(=O)[C@@H]5C[C@@H](O)CN5C(=O)[C@H]([C@@H](C)O)NC4=O)cc3)cc2)cc1` [ANIDULAFUNGIN] ({pTerphenylCO(4''-OnC5H11)}-[Orn(4R-OH,5R-OH)]T[Hyp][hTyr(3S-OH,4S-OH)]T[Pro(3S-OH,4S-Me)]; lactam 1-C): the IC50 is 0.2454 µg/mL (≈ 0.215 µM) in [1]; 0.06128 µg/mL (≈ 0.0537 µM) in assay [4]; 13.29 µg/mL (≈ 11.7 µM) in assay [21]; 0.00233 µg/mL (≈ 0.00204 µM) in [11]; 1.091 µg/mL (≈ 0.957 µM) in assay [15]; 16.882 µg/mL (≈ 14.8 µM) in [16]. The IC50 in [17] came out at 12.778 µg/mL (≈ 11.2 µM); in [22] it was 14.26 µg/mL (≈ 12.5 µM); in assay [18] it was 0.0005 µg/mL (≈ 0.000438 µM). Moreover, the minimum inhibitory concentration (MIC) in the assay on Candida tropicalis [5] was 1 µg/mL (≈ 0.877 µM); with Candida albicans [8], 0.83 µg/mL (≈ 0.728 µM); against Candida tropicalis [10], 0.06 µg/mL (≈ 0.0526 µM); in the assay with Candida albicans [12] it was 0.03 µg/mL (≈ 0.0263 µM); against Nakaseomyces glabratus [13], 4 µg/mL (≈ 3.51 µM); in the assay with Nakaseomyces glabratus [14], 8 µg/mL (≈ 7.02 µM). Also, the MIC was 1.33 µg/mL (≈ 1.17 µM) with Candida albicans [19] and under 0.03 µg/mL in the assay with Nakaseomyces glabratus [20].
Regarding `CCCCCOc1ccc(-c2cc(-c3ccc(C(=O)N[C@H]4C[C@@H](O)[C@@H](O)NC(=O)[C@@H]5[C@@H](O)[C@@H](C)CN5C(=O)[C@H]([C@H](O)CC(N)=O)NC(=O)[C@H]([C@H](O)[C@@H](O)c5ccc(O)c(OS(=O)(=O)O)c5)NC(=O)[C@@H]5C[C@@H](O)CN5C(=O)[C@H]([C@@H](C)O)NC4=O)cc3)no2)cc1` [MICAFUNGIN] (X1-[Orn(4R-OH,5R-OH)]T[Hyp][hTyr(3S-OH,4S-OH,3'-OSO3H)][Gln(3R-OH)][Pro(3S-OH,4S-Me)]; lactam 1-C), the IC50 amounted to 1.088 µg/mL (≈ 0.856 µM) in [1]; 0.00071 µg/mL (≈ 0.000559 µM) in assay [2]; 0.4014 µg/mL (≈ 0.316 µM) in assay [23]; 0.4059 µg/mL (≈ 0.32 µM) in assay [4]; 0.007545 µg/mL (≈ 0.00594 µM) in assay [11]; 1.435 µg/mL (≈ 1.13 µM) in [15]. The figures for the IC50 in assay [16], in [17] and in assay [18] were 11.422 µg/mL (≈ 8.99 µM), 15.144 µg/mL (≈ 11.9 µM) and 0.0188 µg/mL (≈ 0.0148 µM), respectively. Also, the MIC is 1 µg/mL (≈ 0.787 µM) against Candida tropicalis [5]; 1 µg/mL (≈ 0.787 µM) against Candida albicans [8]; 0.06 µg/mL (≈ 0.0472 µM) against Candida tropicalis [10]; 0.03 µg/mL (≈ 0.0236 µM) in the assay with Candida albicans [12]; 2 µg/mL (≈ 1.57 µM) with Nakaseomyces glabratus [13]; over 16 µg/mL with Nakaseomyces glabratus [14]. Also, the results for the MIC in the assay with Candida albicans [19] and against Nakaseomyces glabratus [20] were 4 µg/mL (≈ 3.15 µM) and 0.03 µg/mL (≈ 0.0236 µM), respectively.

These data come from ChEMBL document CHEMBL1255422, “Novel FKS mutations associated with echinocandin resistance in Candida species” (Antimicrob Agents Chemother, 2010).
